Data as given in ChEMBL document CHEMBL4219031, “Identification and Characterization of Von Hippel-Lindau-Recruiting Proteolysis Targeting Chimeras (PROTACs) of TANK-Binding Kinase 1” (J Med Chem, 2018).

What was measured:
[1] = molecular target: T1, von Hippel-Lindau disease tumor suppressor/Serine/threonine-protein kinase TBK1 (Homo sapiens, UniProt Q9UHD2+P40337); assay: Induction of VHL-mediated TBK1 degradation in human Panc02.13 cells after 16 hrs by Western blot method relative to control; assay type: cell-based
Procedure, shortened: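 Panc02.13 cells grown in RPMI-1640 with 15% FBS and 10 units/mL human recombinant insulin, exposed to compound for 16 h. For phospho-IRF3 read-out, TLR3 agonist Poly I:C added for the final 3 h. Cells lysed in RIPA buffer with protease/phosphatase inhibitors, lysates clarified at 16,000g, run on SDS-PAGE and immunoblotted for TBK1, pIRF3 and GAPDH.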
Target sequence in this assay (P40337 whole entry, looked up, one chain of several): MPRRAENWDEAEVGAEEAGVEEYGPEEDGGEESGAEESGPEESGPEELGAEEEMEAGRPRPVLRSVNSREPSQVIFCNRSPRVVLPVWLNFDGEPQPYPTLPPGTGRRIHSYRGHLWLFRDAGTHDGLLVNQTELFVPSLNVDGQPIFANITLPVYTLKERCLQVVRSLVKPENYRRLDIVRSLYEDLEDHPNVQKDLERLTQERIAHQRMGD

[2] = molecular target: T1, von Hippel-Lindau disease tumor suppressor/Serine/threonine-protein kinase TBK1; assay: Induction of VHL-mediated TBK1 degradation in human Panc02.13 cells after 16 hrs by Western blot method; assay type: cell-based
Procedure, shortened: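 For phospho-IRF3 read-out, TLR3 agonist Poly I:C added for the final 3 h. Cells lysed in RIPA buffer with protease/phosphatase inhibitors, lysates clarified at 16,000g, run on SDS-PAGE and immunoblotted for TBK1, pIRF3 and GAPDH.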
Target sequence in this assay (P40337 whole entry, one chain of several): as the sequence (P40337 whole entry, looked up, one chain of several) above

[3] = molecular target: von Hippel-Lindau disease tumor suppressor/Elongin-C/Elongin-B/HIF1A (Homo sapiens, UniProt P40337+Q15369+Q15370+Q16665); assay: Inhibition of His-tagged VHL/elongin B/elongin C (unknown origin) interaction with HIF1alpha preincubated for 10 mins followed by fluorescin labelled HIF1alpha peptide addition measured after 2 hrs by fluorescence polarization assay; assay type: protein-complex assay
Sequence of von Hippel-Lindau disease tumor suppressor/Elongin-C/Elongin-B/HIF1A (P40337 whole entry, looked up): as the sequence (P40337 whole entry, looked up, one chain of several) above
Sequence of von Hippel-Lindau disease tumor suppressor/Elongin-C/Elongin-B/HIF1A (Q15369 whole entry, looked up): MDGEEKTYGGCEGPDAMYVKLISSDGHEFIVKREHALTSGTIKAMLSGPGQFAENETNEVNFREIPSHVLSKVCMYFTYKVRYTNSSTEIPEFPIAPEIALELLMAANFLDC
Sequence of von Hippel-Lindau disease tumor suppressor/Elongin-C/Elongin-B/HIF1A (Q15370 whole entry, looked up): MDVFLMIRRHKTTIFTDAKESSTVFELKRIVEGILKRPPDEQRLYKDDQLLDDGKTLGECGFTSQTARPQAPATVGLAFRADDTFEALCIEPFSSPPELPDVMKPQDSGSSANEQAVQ
Sequence of von Hippel-Lindau disease tumor suppressor/Elongin-C/Elongin-B/HIF1A (Q16665 whole entry, looked up): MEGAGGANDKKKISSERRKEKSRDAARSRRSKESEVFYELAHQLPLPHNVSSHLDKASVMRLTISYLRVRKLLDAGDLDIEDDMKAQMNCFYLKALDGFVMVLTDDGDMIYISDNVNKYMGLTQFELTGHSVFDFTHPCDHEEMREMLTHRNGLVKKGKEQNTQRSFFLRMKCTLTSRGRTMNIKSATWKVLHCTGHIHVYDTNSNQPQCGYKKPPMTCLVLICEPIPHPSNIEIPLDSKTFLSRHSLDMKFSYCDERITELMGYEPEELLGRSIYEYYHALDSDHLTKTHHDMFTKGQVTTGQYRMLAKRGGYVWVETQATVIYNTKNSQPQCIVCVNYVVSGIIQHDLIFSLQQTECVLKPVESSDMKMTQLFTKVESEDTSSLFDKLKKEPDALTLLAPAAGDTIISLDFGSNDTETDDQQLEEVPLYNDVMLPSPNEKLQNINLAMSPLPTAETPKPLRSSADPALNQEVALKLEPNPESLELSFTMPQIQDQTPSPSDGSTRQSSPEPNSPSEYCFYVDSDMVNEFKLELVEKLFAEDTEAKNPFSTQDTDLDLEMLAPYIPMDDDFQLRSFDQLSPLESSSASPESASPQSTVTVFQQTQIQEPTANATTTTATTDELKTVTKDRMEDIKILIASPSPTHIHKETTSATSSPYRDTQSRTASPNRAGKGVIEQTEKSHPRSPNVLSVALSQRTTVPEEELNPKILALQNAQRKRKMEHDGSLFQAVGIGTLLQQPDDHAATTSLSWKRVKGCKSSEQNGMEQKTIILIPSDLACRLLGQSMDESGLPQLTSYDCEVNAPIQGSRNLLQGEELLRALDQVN
Procedure, shortened: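 VHL coexpressed and copurified with Elongin B and C (VCB). Compound preincubated 10 min with VHL in 50 mM Tris pH 7.5, 200 mM NaCl, 2 mM DTT, 1% DMSO. Polarization converted to percent binding against control wells; IC50 from four-parameter fit.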

[4] = molecular target: T2, Serine/threonine-protein kinase TBK1 (Homo sapiens, UniProt Q9UHD2); assay: Binding affinity to human full length wild-type TBK1 expressed in mammalian expression system
T2 sequence (Q9UHD2 whole entry): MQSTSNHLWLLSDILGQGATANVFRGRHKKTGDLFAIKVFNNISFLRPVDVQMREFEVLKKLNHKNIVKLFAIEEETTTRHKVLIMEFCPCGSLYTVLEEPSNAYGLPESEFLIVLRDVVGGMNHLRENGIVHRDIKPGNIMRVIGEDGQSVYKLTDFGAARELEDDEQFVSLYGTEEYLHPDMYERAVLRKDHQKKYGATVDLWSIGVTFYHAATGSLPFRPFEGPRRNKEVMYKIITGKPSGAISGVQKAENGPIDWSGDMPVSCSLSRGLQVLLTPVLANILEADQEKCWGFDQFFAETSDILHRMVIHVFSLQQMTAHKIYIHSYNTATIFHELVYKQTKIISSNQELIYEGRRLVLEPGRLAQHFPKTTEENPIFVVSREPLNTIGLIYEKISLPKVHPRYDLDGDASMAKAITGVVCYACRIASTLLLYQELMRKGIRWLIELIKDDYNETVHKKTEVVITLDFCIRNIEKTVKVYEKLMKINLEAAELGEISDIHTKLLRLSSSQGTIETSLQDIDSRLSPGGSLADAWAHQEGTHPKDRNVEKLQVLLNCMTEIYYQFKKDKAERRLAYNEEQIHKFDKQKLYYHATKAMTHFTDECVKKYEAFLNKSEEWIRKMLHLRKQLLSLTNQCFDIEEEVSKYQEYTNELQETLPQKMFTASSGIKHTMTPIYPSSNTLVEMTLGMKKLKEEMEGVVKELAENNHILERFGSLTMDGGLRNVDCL

Row | Emax [1] [%] | DC50 [2] [nM] | IC50 [3] [nM] | Kd [4] [nM] | SMILES
1 | 71 | 864 | 9900 |  | CC[C@H](NC(=O)COCCCOCCCCOCCCOc1ccc(Nc2ncc(Br)c(NCCCN(C)C(=O)C3CCC3)n2)cc1)C(=O)N1C[C@H](O)C[C@H]1C(=O)NCc1ccc(-c2scnc2C)cc1
2 |  | > 1000 |  |  | Cc1ncsc1-c1ccc(CNC(=O)[C@@H]2C[C@@H](O)CN2C(=O)[C@@H](NC(=O)COCCOCCOCCOc2ccc(Nc3ncc(Br)c(NCCCN(C)C(=O)C4CCC4)n3)cc2)C(C)(C)C)cc1
3 | 89 | 92 |  | 270 | Cc1cnc(Nc2ccc(OCCCOCCCCOCCCOCC(=O)N[C@H](C(=O)N3C[C@H](O)C[C@H]3C(=O)NCc3ccc(-c4scnc4C)cc3)C(C)(C)C)cc2)nc1NCCCN(C)C(=O)C1CCC1
4 | 96 | 3 |  |  | Cc1ncsc1-c1ccc(CNC(=O)[C@@H]2C[C@@H](O)CN2C(=O)[C@@H](NC(=O)COCCOCCCCOCCCCOCCOCCOc2ccc(Nc3ncc(Br)c(NCCCN(C)C(=O)C4CCC4)n3)cc2)C(C)(C)C)cc1
5 | 75 | 288 | 16000 |  | CCC[C@H](NC(=O)COCCCOCCCCOCCCOc1ccc(Nc2ncc(Br)c(NCCCN(C)C(=O)C3CCC3)n2)cc1)C(=O)N1C[C@H](O)C[C@H]1C(=O)NCc1ccc(-c2scnc2C)cc1
6 | 92 | 103 |  |  | Cc1ncsc1-c1ccc(CNC(=O)[C@@H]2C[C@@H](O)CN2C(=O)[C@@H](NC(=O)COCCOCCOCCOCCOc2ccc(Nc3ncc(Br)c(NCCCN(C)C(=O)C4CCC4)n3)cc2)C(C)(C)C)cc1
7 | 79 | 88 |  |  | Cc1ncsc1-c1ccc(CNC(=O)[C@@H]2C[C@@H](O)CN2C(=O)[C@@H](NC(=O)COCCCOCCCCCOc2ccc(Nc3ncc(Br)c(NCCCN(C)C(=O)C4CCC4)n3)cc2)C(C)(C)C)cc1
8 | 96 | 10 |  | 10.4 | Cc1ncsc1-c1ccc(CNC(=O)[C@@H]2C[C@@H](O)CN2C(=O)[C@@H](NC(=O)COCCCOCCCCOCCCOc2ccc(Nc3ncc(Cl)c(NCCCN(C)C(=O)C4CCC4)n3)cc2)C(C)(C)C)cc1
9 | 96 | 29 |  | 13 | Cc1ncsc1-c1ccc(CNC(=O)[C@@H]2C[C@@H](O)CN2C(=O)[C@@H](NC(=O)COCCCOCCCCOCCCOc2ccc(Nc3ncc(C(F)(F)F)c(NCCCN(C)C(=O)C4CCC4)n3)cc2)C(C)(C)C)cc1
10 | 96 | 34 |  |  | Cc1ncsc1-c1ccc(CNC(=O)[C@@H]2C[C@@H](O)CN2C(=O)[C@@H](NC(=O)COCCOCCOCCOCCOCCOCCOc2ccc(Nc3ncc(Br)c(NCCCN(C)C(=O)C4CCC4)n3)cc2)C(C)(C)C)cc1
11 |  | > 1000 |  | 725 | Cc1ncsc1-c1ccc(CNC(=O)[C@@H]2C[C@@H](O)CN2C(=O)[C@@H](NC(=O)COCCCOCCCCOCCCOc2ccc(Nc3nccc(NCCCN(C)C(=O)C4CCC4)n3)cc2)C(C)(C)C)cc1
12 | 96 | 48 |  | 130 | C=Cc1cnc(Nc2ccc(OCCCOCCCCOCCCOCC(=O)N[C@H](C(=O)N3C[C@H](O)C[C@H]3C(=O)NCc3ccc(-c4scnc4C)cc3)C(C)(C)C)cc2)nc1NCCCN(C)C(=O)C1CCC1
13 | 90 | 95 |  |  | Cc1ncsc1-c1ccc(CNC(=O)[C@@H]2C[C@@H](O)CN2C(=O)[C@@H](NC(=O)CCCCCOCCCCOCCCCOc2ccc(Nc3ncc(Br)c(NCCCN(C)C(=O)C4CCC4)n3)cc2)C(C)(C)C)cc1
14 | 34 | > 1000 | 25000 |  | Cc1ncsc1-c1ccc(CNC(=O)[C@@H]2C[C@@H](O)CN2C(=O)[C@H](C)NC(=O)COCCCOCCCCOCCCOc2ccc(Nc3ncc(Br)c(NCCCN(C)C(=O)C4CCC4)n3)cc2)cc1
15 | 77 | 121 |  | 275 | CCc1cnc(Nc2ccc(OCCCOCCCCOCCCOCC(=O)N[C@H](C(=O)N3C[C@H](O)C[C@H]3C(=O)NCc3ccc(-c4scnc4C)cc3)C(C)(C)C)cc2)nc1NCCCN(C)C(=O)C1CCC1
16 |  | > 1000 |  |  | Cc1ncsc1-c1ccc(CNC(=O)[C@@H]2C[C@@H](O)CN2C(=O)[C@@H](NC(=O)COCCCOCCCOc2ccc(Nc3ncc(Br)c(NCCCN(C)C(=O)C4CCC4)n3)cc2)C(C)(C)C)cc1
17 |  | > 1000 |  |  | Cc1ncsc1-c1ccc(CNC(=O)[C@@H]2C[C@@H](O)CN2C(=O)[C@@H](NC(=O)COCCOCCOc2ccc(Nc3ncc(Br)c(NCCCN(C)C(=O)C4CCC4)n3)cc2)C(C)(C)C)cc1
18 | 86 | 71 |  |  | Cc1ncsc1-c1ccc(CNC(=O)[C@@H]2C[C@@H](O)CN2C(=O)[C@@H](NC(=O)COCCOCCOCCCCOc2ccc(Nc3ncc(Br)c(NCCCN(C)C(=O)C4CCC4)n3)cc2)C(C)(C)C)cc1
19 | 96 | 3 |  | 4 | Cc1ncsc1-c1ccc(CNC(=O)[C@@H]2C[C@@H](O)CN2C(=O)[C@@H](NC(=O)COCCCOCCCCOCCCOc2ccc(Nc3ncc(I)c(NCCCN(C)C(=O)C4CCC4)n3)cc2)C(C)(C)C)cc1
20 | 70 | 544 |  | 1040 | Cc1ncsc1-c1ccc(CNC(=O)[C@@H]2C[C@@H](O)CN2C(=O)[C@@H](NC(=O)COCCCOCCCCOCCCOc2ccc(Nc3ncc(C4CCC4)c(NCCCN(C)C(=O)C4CCC4)n3)cc2)C(C)(C)C)cc1
21 | 96 | 29 |  |  | Cc1ncsc1-c1ccc(CNC(=O)[C@@H]2C[C@@H](O)CN2C(=O)[C@@H](NC(=O)COCCOCCOCCOCCOCCOc2ccc(Nc3ncc(Br)c(NCCCN(C)C(=O)C4CCC4)n3)cc2)C(C)(C)C)cc1
22 | 96 | 25 |  |  | Cc1ncsc1-c1ccc(CNC(=O)[C@@H]2C[C@@H](O)CN2C(=O)[C@@H](NC(=O)CCOCCCOCCCOCCCOCCCOc2ccc(Nc3ncc(Br)c(NCCCN(C)C(=O)C4CCC4)n3)cc2)C(C)(C)C)cc1
23 | 96 | 6 |  |  | Cc1ncsc1-c1ccc(CNC(=O)[C@@H]2C[C@@H](O)CN2C(=O)[C@@H](NC(=O)COCCOCCCCOCCCCOCCOc2ccc(Nc3ncc(Br)c(NCCCN(C)C(=O)C4CCC4)n3)cc2)C(C)(C)C)cc1
24 |  | > 1000 |  |  | Cc1ncsc1-c1ccc(CNC(=O)[C@@H]2C[C@@H](O)CN2C(=O)[C@@H](NC(=O)CCCCCOCCOc2ccc(Nc3ncc(Br)c(NCCCN(C)C(=O)C4CCC4)n3)cc2)C(C)(C)C)cc1
25 | 76 | 292 |  |  | Cc1ncsc1-c1ccc(CNC(=O)[C@@H]2C[C@@H](O)CN2C(=O)[C@@H](NC(=O)COCCCCCOCCCCOCCCCOCCCCOCCCCCOc2ccc(Nc3ncc(Br)c(NCCCN(C)C(=O)C4CCC4)n3)cc2)C(C)(C)C)cc1
26 | 0 | > 1000 | > 100000 |  | Cc1ncsc1-c1ccc(CNC(=O)[C@@H]2C[C@@H](O)CN2C(=O)CNC(=O)COCCCOCCCCOCCCOc2ccc(Nc3ncc(Br)c(NCCCN(C)C(=O)C4CCC4)n3)cc2)cc1
27 |  | > 1000 |  |  | Cc1ncsc1-c1ccc(CNC(=O)[C@@H]2C[C@@H](O)CN2C(=O)[C@@H](NC(=O)COCCCCOc2ccc(Nc3ncc(Br)c(NCCCN(C)C(=O)C4CCC4)n3)cc2)C(C)(C)C)cc1
28 | 74 | 282 |  | 104 | Cc1ncsc1-c1ccc(CNC(=O)[C@@H]2C[C@@H](O)CN2C(=O)[C@@H](NC(=O)COCCCOCCCCOCCCOc2ccc(Nc3ncc(F)c(NCCCN(C)C(=O)C4CCC4)n3)cc2)C(C)(C)C)cc1
29 | 96 | 65 |  | 245 | Cc1ncsc1-c1ccc(CNC(=O)[C@@H]2C[C@@H](O)CN2C(=O)[C@@H](NC(=O)COCCCOCCCCOCCCOc2ccc(Nc3ncc(C4CC4)c(NCCCN(C)C(=O)C4CCC4)n3)cc2)C(C)(C)C)cc1
30 | 88 | 44 | 5500 |  | Cc1ncsc1-c1ccc(CNC(=O)[C@@H]2C[C@@H](O)CN2C(=O)[C@@H](NC(=O)COCCCOCCCCOCCCOc2ccc(Nc3ncc(Br)c(NCCCN(C)C(=O)C4CCC4)n3)cc2)C(C)C)cc1
